Measurements: ChEMBL document CHEMBL5649170, “Sustained microglial depletion with CSF1R inhibitor impairs parenchymal plaque development in an Alzheimer's disease model” (Nat Commun, 2019)

Experiments:
[1] = Drug concentration in 5XFAD mouse brain at 1200 ppm administered as rodent chow for 10 to 24 weeks; type: ADME, tissue-based; conditions: in vivo, po, time 10-24 weeks, read-out: Ct
How it was run: (§1)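 WT or 5xFAD mice were started at 1.5 months of age on PLX5622 formulated at 1200 ppm in AIN-76A chow, with control chow as comparison. Feeding ran for 10 or 24 weeks. Terminal plasma and brain drug levels were then measured. Groups were sex-balanced and compared by two-tailed independent t-test.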

[2] = AUC (0 to infinity) in dog at 45 mg/kg, po administered as single dose via gavage; type: ADME, organism-based, Canis lupus familiaris; conditions: in vivo
Mus musculus [3] = assay: Antialzheimer activity in 5XFAD mouse assessed as amyloidbeta38 level in detergent soluble thalamus fraction measured per microgram protein at 1200 ppm administered as rodent chow starting from 1.5 months and measured after 7 months by ELISA (reference value: 0 to 0.010 pg); type: functional; conditions: route po, time 5.5 months, 4015 h
How it was run: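 PLX5622 at 1200 ppm in chow given to 5xFAD mice from 1.5 months to 4 or 7 months of age; cortex and thalamus homogenized in TPER (detergent-soluble), pellets re-homogenized in 70% formic acid and spun 100,000 g, 1 h, 4 °C (insoluble); protein by Bradford/Lowry; Aβ species measured by Meso Scale electrochemiluminescence immunoassay, normalized to protein; n = 7–8 per group at 7 months.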

[4] = target: Fibroblast growth factor receptor 4 (Homo sapiens, UniProt P22455); assay: Inhibition of FGFR4 (unknown origin)
Fibroblast growth factor receptor 4, sequence (P22455 whole entry): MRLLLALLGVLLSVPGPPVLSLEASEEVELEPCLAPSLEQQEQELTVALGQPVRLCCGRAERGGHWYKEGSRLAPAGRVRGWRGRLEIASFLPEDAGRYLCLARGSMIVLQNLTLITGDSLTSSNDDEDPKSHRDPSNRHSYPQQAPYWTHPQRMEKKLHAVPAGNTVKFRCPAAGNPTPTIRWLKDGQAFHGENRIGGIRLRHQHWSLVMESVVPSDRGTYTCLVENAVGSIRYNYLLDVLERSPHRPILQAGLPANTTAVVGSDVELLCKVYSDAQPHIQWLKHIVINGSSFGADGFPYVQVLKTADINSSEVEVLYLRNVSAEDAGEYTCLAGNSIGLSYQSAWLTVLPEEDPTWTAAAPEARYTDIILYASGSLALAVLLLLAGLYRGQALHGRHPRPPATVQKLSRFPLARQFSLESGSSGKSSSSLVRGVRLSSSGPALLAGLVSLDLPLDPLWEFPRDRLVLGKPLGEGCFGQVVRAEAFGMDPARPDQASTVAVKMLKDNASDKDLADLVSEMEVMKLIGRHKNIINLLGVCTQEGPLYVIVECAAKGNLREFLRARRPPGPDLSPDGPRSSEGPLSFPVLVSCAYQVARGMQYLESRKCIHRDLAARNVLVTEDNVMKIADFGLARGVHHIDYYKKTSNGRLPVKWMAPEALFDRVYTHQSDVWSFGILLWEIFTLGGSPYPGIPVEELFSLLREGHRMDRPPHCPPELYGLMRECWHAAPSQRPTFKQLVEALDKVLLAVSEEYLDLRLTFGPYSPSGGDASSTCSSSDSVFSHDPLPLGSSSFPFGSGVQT

AMPK alpha2/beta1/gamma1 = AMPK alpha2/beta1/gamma1 (Homo sapiens, UniProt P54619+P54646+Q9Y478); assay: Inhibition of AMPK_A2/B1/G1 (unknown origin); type: protein-complex assay
[5] = Effect on Csf1r RPKM gene expression in wild type mouse cortex at 1200 ppm administered as rodent chow starting from 1.5 months and measured after 7 months by RNA-Seq analysis (reference value: 18.302 to 19.220 RPKM); type: functional; conditions: route po, time 5.5 months, 4015 h
[6] = target: BDNF/NT-3 growth factors receptor (Homo sapiens, UniProt Q16620); assay: Inhibition of NTRK2 (unknown origin)
BDNF/NT-3 growth factors receptor, sequence (Q16620 whole entry): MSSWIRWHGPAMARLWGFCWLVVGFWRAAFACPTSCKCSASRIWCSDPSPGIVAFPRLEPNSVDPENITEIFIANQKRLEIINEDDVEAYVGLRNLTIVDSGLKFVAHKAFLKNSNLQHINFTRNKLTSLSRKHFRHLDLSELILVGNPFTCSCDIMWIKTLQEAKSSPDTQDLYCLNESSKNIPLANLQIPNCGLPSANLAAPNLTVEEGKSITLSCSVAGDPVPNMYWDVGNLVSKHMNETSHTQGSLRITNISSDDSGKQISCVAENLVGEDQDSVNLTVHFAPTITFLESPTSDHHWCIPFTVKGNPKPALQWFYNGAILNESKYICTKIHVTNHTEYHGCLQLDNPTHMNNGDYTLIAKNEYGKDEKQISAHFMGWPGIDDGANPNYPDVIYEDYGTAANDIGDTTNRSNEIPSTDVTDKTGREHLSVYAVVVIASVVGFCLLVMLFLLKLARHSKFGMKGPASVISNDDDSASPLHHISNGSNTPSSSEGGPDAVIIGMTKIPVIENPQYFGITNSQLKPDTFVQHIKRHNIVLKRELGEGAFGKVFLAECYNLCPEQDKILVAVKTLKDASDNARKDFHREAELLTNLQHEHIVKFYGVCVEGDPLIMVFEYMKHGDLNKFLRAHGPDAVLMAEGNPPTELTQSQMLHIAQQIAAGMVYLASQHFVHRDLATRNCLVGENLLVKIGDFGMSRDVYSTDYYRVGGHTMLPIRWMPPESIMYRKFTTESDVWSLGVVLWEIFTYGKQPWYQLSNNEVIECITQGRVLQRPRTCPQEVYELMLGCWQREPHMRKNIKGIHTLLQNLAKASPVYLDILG

[7] = Effect on Clec7a gene expression in 5XFAD mouse cortex at 1200 ppm administered as rodent chow starting from 1.5 months and measured after 7 months by RNA-Seq analysis (reference value: 2.323 to 6.756 RPKM); type: functional; conditions: route po, time 5.5 months, 4015 h
How it was run: (§2)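 WT and 5xFAD mice were treated with 1200 ppm PLX5622 chow or control chow from 1.5 to 7 months of age. Brains were microdissected into cortex, hippocampus and thalamus, and RNA was extracted from tissue powder. Whole-transcriptome RNA-Seq libraries were sequenced, with n = 4 per group per region (48 samples).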

[8] = Half-life in female rat at 1.13 mg/kg, iv administered as single dose; type: ADME, organism-based; conditions: in vivo
[9] = AUC (0 to 24 hrs) in 5XFAD mouse plasma at 1200 ppm administered as rodent chow for 180 days; type: ADME, cell-free; conditions: route po, time 180 day
[10] = target: Tyrosine-protein kinase ITK/TSK (Homo sapiens, UniProt Q08881); assay: Inhibition of ITK (unknown origin)
Tyrosine-protein kinase ITK/TSK, sequence (Q08881 whole entry): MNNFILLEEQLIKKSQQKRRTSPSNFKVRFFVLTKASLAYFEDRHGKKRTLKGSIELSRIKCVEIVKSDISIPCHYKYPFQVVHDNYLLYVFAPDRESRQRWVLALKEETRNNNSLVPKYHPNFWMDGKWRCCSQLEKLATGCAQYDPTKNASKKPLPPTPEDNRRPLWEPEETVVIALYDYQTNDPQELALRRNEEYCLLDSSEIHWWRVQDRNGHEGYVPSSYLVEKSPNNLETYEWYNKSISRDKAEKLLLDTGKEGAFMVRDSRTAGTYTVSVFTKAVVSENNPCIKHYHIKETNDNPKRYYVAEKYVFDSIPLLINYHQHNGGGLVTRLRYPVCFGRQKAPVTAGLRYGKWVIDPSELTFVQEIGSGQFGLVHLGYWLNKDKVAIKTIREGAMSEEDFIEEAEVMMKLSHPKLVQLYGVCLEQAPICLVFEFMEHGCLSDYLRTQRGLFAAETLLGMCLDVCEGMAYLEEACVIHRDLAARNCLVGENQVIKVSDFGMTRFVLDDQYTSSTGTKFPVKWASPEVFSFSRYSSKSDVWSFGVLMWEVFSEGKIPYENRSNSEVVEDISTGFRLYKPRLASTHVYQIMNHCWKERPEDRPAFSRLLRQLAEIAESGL

[11] = target: Mitogen-activated protein kinase 1 (Homo sapiens, UniProt P28482); assay: Inhibition of MAPK1 (unknown origin)
Mitogen-activated protein kinase 1, sequence (P28482 whole entry): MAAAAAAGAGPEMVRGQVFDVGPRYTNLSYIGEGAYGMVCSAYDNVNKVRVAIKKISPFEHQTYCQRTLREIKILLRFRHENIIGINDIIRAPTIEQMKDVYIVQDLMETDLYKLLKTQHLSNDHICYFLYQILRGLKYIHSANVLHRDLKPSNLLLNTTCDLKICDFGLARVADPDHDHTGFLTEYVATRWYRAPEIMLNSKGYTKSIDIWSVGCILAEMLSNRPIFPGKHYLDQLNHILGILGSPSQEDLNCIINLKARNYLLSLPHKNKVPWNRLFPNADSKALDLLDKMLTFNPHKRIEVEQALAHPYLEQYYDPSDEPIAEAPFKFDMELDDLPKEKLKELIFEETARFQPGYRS

Mus musculus [12] = assay: Effect on APP processing pathway in wildtype mouse assessed as C-terminal PS1 protein signal intensity in cortex at 1200 ppm administered as rodent starting from 1.5 months and measured after 7 months (reference value: 5.248 to 133.048 %); type: functional; conditions: route po, time 5.5 months, 4015 h
[13] = Effect on Spi1 gene expression in wild type mouse thalamus at 1200 ppm administered as rodent chow starting from 1.5 months and measured after 7 months by RNA-Seq analysis (reference value: 1.161 to 2.277 RPKM); type: functional; conditions: route po, time 5.5 months, 4015 h
[14] = Drug concentration in wildtype mouse brain at 1200 ppm administered as rodent chow for 10 to 24 weeks; type: ADME, tissue-based; conditions: in vivo, po, time 10-24 weeks, read-out: Ct; how it was run: as §1
[15] = Effect on Cx3cr1 gene expression in wild type mouse cortex at 1200 ppm administered as rodent chow starting from 1.5 months and measured after 7 months by RNA-Seq analysis (reference value: 9.334 to 12.119); type: functional; conditions: route po, time 5.5 months, 4015 h
[16] = target: Ribosomal protein S6 kinase beta-1 (Homo sapiens, UniProt P23443); assay: Inhibition of RPS6KB1 (unknown origin)
Ribosomal protein S6 kinase beta-1, sequence (P23443 whole entry): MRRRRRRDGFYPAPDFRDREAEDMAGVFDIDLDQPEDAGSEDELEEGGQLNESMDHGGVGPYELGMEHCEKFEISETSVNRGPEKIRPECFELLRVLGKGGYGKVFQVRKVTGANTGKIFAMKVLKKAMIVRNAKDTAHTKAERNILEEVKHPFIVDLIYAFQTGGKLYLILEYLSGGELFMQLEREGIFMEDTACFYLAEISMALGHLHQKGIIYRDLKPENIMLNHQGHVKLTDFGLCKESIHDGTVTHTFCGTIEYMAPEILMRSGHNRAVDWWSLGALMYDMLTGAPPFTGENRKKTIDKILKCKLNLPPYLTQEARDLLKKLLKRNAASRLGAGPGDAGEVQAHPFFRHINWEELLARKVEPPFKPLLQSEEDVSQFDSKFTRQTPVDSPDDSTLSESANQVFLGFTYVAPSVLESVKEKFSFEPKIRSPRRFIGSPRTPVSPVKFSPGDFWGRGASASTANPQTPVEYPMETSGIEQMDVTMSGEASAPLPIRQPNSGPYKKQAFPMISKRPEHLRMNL

[17] = target: Leukocyte tyrosine kinase receptor (Homo sapiens, UniProt P29376); assay: Inhibition of LTK (unknown origin)
Leukocyte tyrosine kinase receptor, sequence (P29376 whole entry): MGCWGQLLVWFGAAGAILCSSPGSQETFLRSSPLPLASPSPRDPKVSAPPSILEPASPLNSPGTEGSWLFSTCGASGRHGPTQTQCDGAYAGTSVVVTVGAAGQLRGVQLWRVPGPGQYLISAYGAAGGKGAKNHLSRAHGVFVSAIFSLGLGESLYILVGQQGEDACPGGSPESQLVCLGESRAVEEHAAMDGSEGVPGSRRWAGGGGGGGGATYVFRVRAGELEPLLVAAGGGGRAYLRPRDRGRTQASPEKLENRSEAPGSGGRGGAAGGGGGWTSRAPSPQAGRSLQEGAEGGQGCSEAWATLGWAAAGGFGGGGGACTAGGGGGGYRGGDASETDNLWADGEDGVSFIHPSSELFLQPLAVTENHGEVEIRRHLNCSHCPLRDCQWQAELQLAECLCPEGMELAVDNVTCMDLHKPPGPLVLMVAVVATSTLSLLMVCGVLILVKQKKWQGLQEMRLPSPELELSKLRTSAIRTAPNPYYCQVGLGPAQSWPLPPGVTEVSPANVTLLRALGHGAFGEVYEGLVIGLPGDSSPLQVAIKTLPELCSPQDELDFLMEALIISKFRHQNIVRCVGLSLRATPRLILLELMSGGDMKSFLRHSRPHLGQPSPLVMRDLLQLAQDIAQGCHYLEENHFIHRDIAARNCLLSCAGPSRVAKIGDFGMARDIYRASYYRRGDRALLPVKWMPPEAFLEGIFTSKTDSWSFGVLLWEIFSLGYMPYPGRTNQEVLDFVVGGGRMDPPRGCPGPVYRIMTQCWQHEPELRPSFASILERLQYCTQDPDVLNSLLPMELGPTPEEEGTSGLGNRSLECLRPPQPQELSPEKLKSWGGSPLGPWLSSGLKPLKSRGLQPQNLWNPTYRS

Mus musculus [18] = assay: Antialzheimer activity in 5XFAD mouse assessed as number of pyroglutamate-3-modified positive plaques per FOV in cortex at 1200 ppm administered as rodent chow starting from 1.5 months and measured after 7 months by Thio-S staining based confocal microscopic analysis (reference value: 14 to 34); type: functional; conditions: route po, time 5.5 months, 4015 h
[19] = Effect on Hexb gene expression in wild type mouse cortex at 1200 ppm administered as rodent chow starting from 1.5 months and measured after 7 months by RNA-Seq analysis (reference value: 38.813 to 48.079); type: functional; conditions: route po, time 5.5 months, 4015 h
[20] = target: Ribosomal protein S6 kinase alpha-4 (Homo sapiens, UniProt O75676); assay: Inhibition of RPS6KA4 (unknown origin)
Ribosomal protein S6 kinase alpha-4, sequence (O75676 whole entry): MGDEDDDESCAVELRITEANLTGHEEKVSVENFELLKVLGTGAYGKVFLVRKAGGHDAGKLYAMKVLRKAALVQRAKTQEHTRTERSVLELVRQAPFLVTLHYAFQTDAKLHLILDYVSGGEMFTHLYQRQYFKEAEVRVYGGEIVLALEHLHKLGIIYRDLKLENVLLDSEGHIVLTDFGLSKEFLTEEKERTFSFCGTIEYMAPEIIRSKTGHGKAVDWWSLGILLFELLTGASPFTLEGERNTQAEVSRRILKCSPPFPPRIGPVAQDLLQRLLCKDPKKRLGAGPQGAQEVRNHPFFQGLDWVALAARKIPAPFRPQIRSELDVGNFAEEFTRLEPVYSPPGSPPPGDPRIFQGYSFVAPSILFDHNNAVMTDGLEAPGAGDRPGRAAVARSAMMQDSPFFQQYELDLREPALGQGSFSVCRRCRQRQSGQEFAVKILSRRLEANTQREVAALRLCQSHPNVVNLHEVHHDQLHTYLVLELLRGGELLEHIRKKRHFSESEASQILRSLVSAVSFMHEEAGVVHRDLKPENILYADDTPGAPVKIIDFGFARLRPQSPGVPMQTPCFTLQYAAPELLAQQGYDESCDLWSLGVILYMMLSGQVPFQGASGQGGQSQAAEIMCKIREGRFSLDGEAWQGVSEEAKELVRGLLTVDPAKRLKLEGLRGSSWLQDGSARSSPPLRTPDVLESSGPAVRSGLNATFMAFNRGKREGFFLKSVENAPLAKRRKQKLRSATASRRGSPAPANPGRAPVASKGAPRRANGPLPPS

[21] = Effect on C1qa gene expression in 5XFAD mouse thalamus at 1200 ppm administered as rodent chow starting from 1.5 months and measured after 7 months by RNA-Seq analysis (reference value: 36.243 to 61.660 RPKM); type: functional; conditions: route po, time 5.5 months, 4015 h; how it was run: as §2
Mus musculus [22] = assay: Antialzheimer activity in 5XFAD mouse assessed as number of Iba positive cells per FOV in retro spinal cortex at 1200 ppm administered as rodent chow starting from 1.5 months and measured after 4 months (reference value: 210 to 529); type: functional; conditions: route po, time 2.5 months, 1825 h
[23] = Drug concentration in 5XFAD mouse brain at 75 ppm administered as rodent chow starting from 1.5 months and measured after 5 months; type: ADME, tissue-based; conditions: route po, time 3.5 months, read-out: Ct
How it was run: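 WT or 5xFAD mice were fed PLX3397 in AIN-76A chow at 600 ppm or 75 ppm from 1.5 to 5 months of age. Terminal brain and plasma drug concentrations were determined at study end.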

## COc1ncc(F)cc1CNc1ccc(Cc2c[nH]c3ncc(C)cc23)c(F)n1 [PLX-5622]
[1]
  concentration: 3.47 µM
[2]
  AUC(0-inf): 96.5 µg·h/mL
Mus musculus [3]
  Activity: 0 pg
[4]
  IC50: > 1 µM
AMPK alpha2/beta1/gamma1
  IC50: > 1 µM
[5]
  Activity: 0.073 RPKM
[6]
  IC50: > 1 µM
[7]
  Activity: 0.051 RPKM
[8]
  half-life: 3.9 h
[9]
  AUC at 4320 h: 218 µg·h/mL
[10]
  IC50: > 1 µM
[11]
  IC50: > 1 µM
Mus musculus [12]
  Activity: 15.313%
[13]
  Activity: 0 RPKM
[14]
  concentration: 3.35 µM
[15]
  Activity: 0 RPKM
[16]
  IC50: > 1 µM
[17]
  IC50: > 1 µM
Mus musculus [18]
  Activity: 0
[19]
  Activity: 8.715 RPKM
[20]
  IC50: > 1 µM
[21]
  Activity: 0.199 RPKM
Mus musculus [22]
  Activity: 0

## FC(F)(F)c1ccc(CNc2ccc(Cc3c[nH]c4ncc(Cl)cc34)cn2)cn1 [PEXIDARTINIB]
[23]
  concentration at 2555 h: 0.6 µM
